Broadly, the CC50 is the concentration giving 50% cytotoxicity. A word on the EC50: it is the midpoint of the concentration-response curve. One may read the EC90 as the concentration needed for an effect of 90%.

Each structure is given as a SMILES string. Where only a bound is given, the exact number is not on record here.

From PMC10765384 (Bioorganic chemistry, 2023) come the findings set out here.

Data set [1] can be described thus: Cytotoxicity, CellTiter 96 assay in Vero cells. It counts as cell-based, African green monkey. To be noted: African green monkey, kidney (Vero) cells. The method, boiled down: (§1)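 Colorimetric non-radioactive cell proliferation read-out (CellTiter 96). CC50 is the test compound concentration that inhibited cell growth by 50%.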
Data set [2] can be described thus: Cytotoxicity, CellTiter 96 assay in HepG2 cells. It counts as cell-based, human. To be noted: human, hepatocellular carcinoma (HepG2) cells. The method, boiled down: as §1
A short description of data set [3]: Cytotoxicity, CellTiter 96 assay in PBM cells. Type of data set: cell-based, human. The following applies: human, peripheral blood mononuclear (PBM) cells. The method, boiled down: as §1
Data set [4] deals with HBV DNA replication in HepAD38 cells. Kind of data set: Anti-HBV activity, 7-day assay in HepAD38 cells. It counts as cell-based, hepatitis B virus. The following applies: for EC50 / EC90: Hepatitis B virus, HePAD38, 168 h; for EC50: read-out: Anti-HBV activity EC50; for EC90: read-out: Anti-HBV activity EC90; for fold increase of anti-HBV potency compared to GLP-26: HepAD38 EC50 relative to reference GLP-26.

The nature of data set [5]: Cytotoxicity, CellTiter 96 assay in CEM cells. Type of data set: cell-based, human. The following applies: human, T lymphoblast (CEM) cells. The essentials:
as §1

As for `C#CCNC(=O)C(=O)c1c(C)c(C(=O)Nc2ccc(F)c(F)c2)n(CCC)c1C` [Compound 5b, N-(3,4-Difluorophenyl)-3,5-dimethyl-4-(2-oxo-2-(prop-2-yn-1-ylamino)acetyl)-1-propyl-1H-pyrrole-2-carboxamide], the CC50 in data set [1], in data set [2], in data set [3] and in data set [5] was over 100 µM each time. Moreover, the EC50 in data set [4] came out at 0.0091 ± 0.0037 µM. In addition, in data set [4], the EC90 is 0.044 ± 0.021 µM.

As for `C#CC1(NC(=O)C(=O)c2c(C)c(C(=O)Nc3ccc(F)c(F)c3)n(C)c2C)CCCCC1` [Compound 9f, N-(3,4-Difluorophenyl)-4-(2-(1-ethynylcyclohexylamino)-2-oxoacetyl)-1,3,5-trimethyl-1H-pyrrole-2-carboxamide], the CC50 is 43 µM in data set [1], 42 ± 23 µM in data set [2], 23 ± 13 µM in data set [3] and 15 µM in data set [5]. The “fold increase of anti-HBV potency compared to GLP-26” value (from here on “fold increase of anti-HBV potency”) in data set [4] is listed as “only a moderate improvement”. Moreover, in data set [4], the EC50 is 0.0035 ± 0.0048 µM. The EC90 in data set [4] stood at 0.0074 ± 0.0093 µM.

In the case of `C#CCNC(=O)C(=O)c1c(C)c(C(=O)Nc2ccc(F)c(F)c2)n(CC2CC2)c1C` [Compound 5f, 1-(Cyclopropylmethyl)-N-(3,4-difluorophenyl)-3,5-dimethyl-4-(2-oxo-2-(prop-2-yn-1-ylamino)acetyl)-1H-pyrrole-2-carboxamide], the CC50 in data set [1], in data set [2], in data set [3] and in data set [5] was over 100 µM each time. The EC50 in data set [4] was found to be 0.0522 ± 0.0271 µM. Moreover, the EC90 in data set [4] turned out to be 0.0522 ± 0.0271 µM.

Consider `C#CCNC(=O)C(=O)c1c(C)c(C(=O)Nc2ccc(F)c(F)c2)n(CC=C)c1C` [Compound 5d, 1-Allyl-N-(3,4-difluorophenyl)-3,5-dimethyl-4-(2-oxo-2-(prop-2-yn-1-ylamino)acetyl)-1H-pyrrole-2-carboxamide], for which the CC50 in data set [1], in data set [2], in data set [3] and in data set [5] was over 100 µM each time. Besides, the EC50 in data set [4] is 0.003 ± 0.0014 µM. Further, in data set [4], the EC90 was 0.128 ± 0.15 µM.

On to `C#CCn1c(C)c(C(=O)C(=O)NC(C#C)(CC)CC)c(C)c1C(=O)Nc1ccc(F)c(F)c1` [Compound 10b, N-(3,4-difluorophenyl)-4-(2-((3-ethylpent-1-yn-3-yl)amino)-2-oxoacetyl)-3,5-dimethyl-1-(prop-2-yn-1-yl)-1H-pyrrole-2-carboxamide], for which the cytotoxic concentration (CC50) in data set [1] is over 100 µM; in data set [2] it was 72 ± 39 µM; in data set [3], 53 ± 41 µM; in data set [5] it was 76 ± 17 µM. Moreover, the EC50 in data set [4] worked out at 0.0079 ± 0.0016 µM. For the same compound, the EC90 in data set [4] was 0.06 ± 0.041 µM.

For the compound `C#CCNC(=O)C(=O)c1c(C)c(C(=O)Nc2ccc(F)c(F)c2)n(CC#C)c1C` [Compound 5g, N-(3,4-Difluorophenyl)-3,5-dimethyl-4-(2-oxo-2-(prop-2-yn-1-ylamino)acetyl)-1-(prop-2-yn-1-yl)-1H-pyrrole-2-carboxamide], the CC50 in data set [1], in data set [2], in data set [3] and in data set [5] was over 100 µM in each case. Also, in data set [4], the “fold increase of anti-HBV potency” value is listed as over 5 fold. Further, the EC50 in data set [4] is 0.00088 ± 0.00043 µM. The EC90 in data set [4] worked out at 0.0103 ± 0.006 µM.

On to `C#CC(CC)(CC)NC(=O)C(=O)c1c(C)c(C(=O)Nc2ccc(F)c(F)c2)n(C)c1C` [Compound 9c, N-(3,4-Difluorophenyl)-4-(2-(3-ethylpent-1-yn-3-ylamino)-2-oxoacetyl)-1,3,5-trimethyl-1H-pyrrole-2-carboxamide], for which the CC50 in data set [1] was determined as 42 µM; in data set [2] it was 44 ± 35 µM; in data set [3], 26 ± 14 µM; in data set [5], 16 µM. In addition, the “fold increase of anti-HBV potency” value in data set [4] was 5–30 fold. The EC50 in data set [4] is 0.0005 ± 0.0003 µM. In data set [4], the EC90 was found to be 0.0046 ± 0.0023 µM.

Consider `C#CCNC(=O)C(=O)c1c(C)c(C(=O)Nc2ccc(F)c(F)c2)n(C2CC2)c1C` [Compound 5e, 1-Cyclopropyl-N-(3,4-difluorophenyl)-3,5-dimethyl-4-(2-oxo-2-(prop-2-yn-1-ylamino)acetyl)-1H-pyrrole-2-carboxamide], for which the CC50 in data set [1], in data set [2], in data set [3] and in data set [5] was over 100 µM in each case. Further, the EC50 in data set [4] worked out at 0.0075 ± 0.0078 µM. The EC90 in data set [4] came out at 0.0415 ± 0.012 µM.

On to `C#CC1(NC(=O)C(=O)c2c(C)c(C(=O)Nc3ccc(F)c(F)c3)n(C)c2C)CC1` [Compound 9d, N-(3,4-Difluorophenyl)-4-(2-(1-ethynylcyclopropylamino)-2-oxoacetyl)-1,3,5-trimethyl-1H-pyrrole-2-carboxamide], for which the half-maximal cytotoxic concentration (CC50) in data set [1], in data set [2], in data set [3] and in data set [5] was over 100 µM in each case. In addition, the “fold increase of anti-HBV potency” value in data set [4] is reported as 5–30 fold. Moreover, the EC50 in data set [4] came to 0.0008 ± 0.0007 µM. For the same compound, in data set [4], the EC90 is 0.0061 ± 0.0022 µM.

On to `C#CCNC(=O)C(=O)c1c(C)c(C(=O)Nc2ccc(F)c(F)c2)n(CC)c1C` [Compound 5a, N-(3,4-Difluorophenyl)-1-ethyl-3,5-dimethyl-4-(2-oxo-2-(prop-2-yn-1-ylamino)acetyl)-1H-pyrrole-2-carboxamide], for which the CC50 in data set [1], in data set [2], in data set [3] and in data set [5] was over 100 µM each time. In addition, in data set [4], the EC50 was 0.0071 ± 0.0062 µM. Moreover, the concentration for an effect of 90% (EC90) in data set [4] stood at 0.0494 ± 0.0129 µM.

`C#CCNC(=O)C(=O)c1c(C)c(C(=O)Nc2ccc(F)c(F)c2)n(CCCC)c1C` [Compound 5c, 1-Butyl-N-(3,4-difluorophenyl)-3,5-dimethyl-4-(2-oxo-2-(prop-2-yn-1-ylamino)acetyl)-1H-pyrrole-2-carboxamide]: the CC50 in data set [1], in data set [2], in data set [3] and in data set [5] was over 100 µM in each case. For the same compound, the EC50 in data set [4] turned out to be 0.0874 ± 0.0037 µM. Besides, the EC90 in data set [4] is 0.556 ± 0.147 µM.

As for `C#CC1(NC(=O)C(=O)c2c(C)c(C(=O)Nc3ccc(F)c(F)c3)n(C)c2C)CCC1` [Compound 9e, N-(3,4-Difluorophenyl)-4-(2-(1-ethynylcyclobutylamino)-2-oxoacetyl)-1,3,5-trimethyl-1H-pyrrole-2-carboxamide], the half-maximal cytotoxic concentration (CC50) is over 100 µM in data set [1], 98 µM in data set [2], over 100 µM in data set [3] and over 100 µM in data set [5]. For the same compound, the “fold increase of anti-HBV potency” value in data set [4] is on record as 5–30 fold. In addition, in data set [4], the EC50 came to 0.0003 ± 0.0004 µM. The EC90 in data set [4] was 0.0019 ± 0.0015 µM.

With `C#CCNC(=O)C(=O)c1c(C)c(C(=O)Nc2ccc(F)c(F)c2)n(CC#CCC)c1C` [Compound 5i, N-(3,4-Difluorophenyl)-3,5-dimethyl-4-(2-oxo-2-(prop-2-yn-1-ylamino)acetyl)-1-(pent-2-yn-1-yl)-1H-pyrrole-2-carboxamide], the CC50 in data set [1], in data set [2], in data set [3] and in data set [5] was over 100 µM in each case. Further, the EC50 in data set [4] was 0.826 ± 0.172 µM. The EC90 in data set [4] was 3.69 µM.

For the compound `C#CCNC(=O)C(=O)c1c(C)c(C(=O)Nc2ccc(F)c(F)c2)n(Cc2ccccc2)c1C` [Compound 5j, 1-Benzyl-N-(3,4-difluorophenyl)-3,5-dimethyl-4-(2-oxo-2-(prop-2-yn-1-ylamino)acetyl)-1H-pyrrole-2-carboxamide], the CC50 in data set [1], in data set [2], in data set [3] and in data set [5] was over 100 µM in each case. Also, in data set [4], the EC50 amounted to 2.52 µM. In data set [4], the EC90 is over 10 µM.

Regarding `C#CC(C)(CC)NC(=O)C(=O)c1c(C)c(C(=O)Nc2ccc(F)c(F)c2)n(C)c1C` (stereo not shown) [Compound 9b, N-(3,4-Difluorophenyl)-1,3,5-trimethyl-4-(2-(3-methylpent-1-yn-3-ylamino)-2-oxoacetyl)-1H-pyrrole-2-carboxamide], the CC50 is 64 ± 16 µM in data set [1], 84 ± 11 µM in data set [2], 61 ± 43 µM in data set [3] and 10 ± 3 µM in data set [5]. Also, the “fold increase of anti-HBV potency” value in data set [4] is 5–30 fold. For the same compound, the concentration giving a half-maximal response (EC50) in data set [4] was determined as 0.00015 ± 7e-05 µM. For the same compound, in data set [4], the EC90 is 0.0068 ± 0.0034 µM.

As to `C#CC(C)(C)NC(=O)C(=O)c1c(C)c(C(=O)Nc2ccc(F)c(F)c2)n(C)c1C` [Compound 9a, N-(3,4-Difluorophenyl)-1,3,5-trimethyl-4-(2-((2-methylbut-3-yn-2-yl)amino)-2-oxoacetyl)-1H-pyrrole-2-carboxamide], the CC50 in data set [1] is over 100 µM; in data set [2] it was 91 ± 12 µM; in data set [3], 64 ± 26 µM; in data set [5], 25 ± 2 µM. In data set [4], the “fold increase of anti-HBV potency” value is recorded as 5–30 fold. Besides, the EC50 in data set [4] amounted to 0.00071 ± 0.00022 µM. Besides, the EC90 in data set [4] was 0.0082 ± 0.0006 µM.

As for `C#CCNC(=O)C(=O)c1c(C)c(C(=O)Nc2ccc(F)c(F)c2)n(CC#CC)c1C` [Compound 5h, 1-(But-2-yn-1-yl)-N-(3,4-difluorophenyl)-3,5-dimethyl-4-(2-oxo-2-(prop-2-yn-1-ylamino)acetyl)-1H-pyrrole-2-carboxamide], the CC50 in data set [1], in data set [2], in data set [3] and in data set [5] was over 100 µM each time. For the same compound, in data set [4], the EC50 was found to be 0.0452 ± 0.0201 µM. Further, the EC90 in data set [4] amounted to 0.395 ± 0.327 µM.
